The values that follow come from ChEMBL document CHEMBL4196091 (Eur J Med Chem, 2018).

The test system of assay [1] is HT-29. The experiment in a line: Downregulation of VEGF gene expression in human HT-29 cells assessed as VEGF mRNA level at 10 nM after 48 hrs by RT-PCR method (reference value: 100%). Type of assay: functional. A digest of the protocol:
(§1)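 HT-29 cells were taken at 70–80% confluence and seeded at 1.5 x 10^5 per well. After 24 h they were exposed to compound for 48 h. Total RNA was isolated and TaqMan RT-qPCR run for VEGF-A, c-MYC and hTERT, normalized to β-actin. Expression is given as percent of DMSO control, with at least three measurements and one-sample t-tests.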

Assay [2] has as its system A549. The experiment in a line: Cell cycle arrest in human A549 cells assessed as accumulation at sub-G0 phase at 15 nM after 24 hrs by propidium iodide staining based flow cytometry (reference value: 2 +/- 1%). Type of assay: functional. A digest of the protocol:
(§2)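 A549 cells maintained in DMEM (1 g/L glucose, 2 mM glutamine, penicillin/streptomycin/amphotericin B, 10% FBS) and treated for 24 h. Cells were then fixed, RNase-treated and stained with propidium iodide. DNA content was measured by flow cytometry to give cell-cycle phase distribution, including a sub-G1 peak. Data are means (±SD) of two experiments.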
For orientation: Flow cytometry measures light scatter and fluorescence of single cells or particles in a stream.

Assay [3] deals with A549. The experiment in a line: Cell cycle arrest in human A549 cells assessed as accumulation at G2/M phase at 15 nM after 24 hrs by propidium iodide staining based flow cytometry (reference value: 11 +/- 4%). The assay is classed as functional. A digest of the protocol: as §2
The test system of assay [4] is HT-29. In words: Downregulation of hTERT gene expression in human HT-29 cells assessed as hTERT mRNA level at 10 nM after 48 hrs by RT-PCR method (reference value: 100%). Type of assay: functional. A digest of the protocol:
as §1

A further assay relates to HEK293. The experiment in a line: Antiproliferative activity against HEK293 cells after 2 days by MTT assay. Type of assay: ADME, cell-based. The conditions noted are these: Homo sapiens, HEK293, 48 h.
The subject of assay [5] is A549. The experiment in a line: Cell cycle arrest in human A549 cells assessed as accumulation at G0/G1 phase at 15 nM after 24 hrs by propidium iodide staining based flow cytometry (reference value: 73 +/- 3%). Type of assay: functional. A digest of the protocol:
as §2

Another assay concerns MCF7. The experiment in a line: Antiproliferative activity against human MCF7 cells after 2 days by MTT assay. Type of assay: functional, cell-based. The conditions noted are these: MCF7, 48 h.
The test system of assay [6] is A549. In words: Antiproliferative activity against human A549 cells after 2 days by MTT assay. The assay is classed as functional, cell-based. The conditions noted are these: A549, 48 h. (Formazan colour is commonly taken as a measure of viable cells.)
Assay [7] has as its system A549. In words: Cell cycle arrest in human A549 cells assessed as accumulation at G2/M phase at 0.5 times antiproliferative IC50 after 24 hrs by propidium iodide staining based flow cytometry. Type of assay: functional. A digest of the protocol:
as §2

For assay [8], the system named is HT-29. The experiment in a line: Downregulation of c-Myc gene expression in human HT-29 cells assessed as c-Myc mRNA level at 10 nM after 48 hrs by RT-PCR method (reference value: 100%). Type of assay: functional. A digest of the protocol:
as §1

For assay [9], the system named is A549. In words: Cell cycle arrest in human A549 cells assessed as accumulation at S phase at 15 nM after 24 hrs by propidium iodide staining based flow cytometry (reference value: 15 +/- 6%). The assay is classed as functional. A digest of the protocol: as §2
For assay [10], the system named is HT-29. In words: Antiproliferative activity against human HT-29 cells after 2 days by MTT assay. Type of assay: functional, cell-based. The conditions noted are these: HT-29, 48 h.
For assay [11], the system named is HT-29. In words: Inhibition of VEGF protein secretion in human HT-29 cells assessed as VEGF protein level at 10 nM after 48 hrs by ELISA (reference value: 100%). Type of assay: functional. Further details: scale not given: the % may be the effect or the level left. On the technique in general: In an ELISA, binding on a coated surface is turned into a signal by an enzyme label.

In assay [12] the test system is A549. In words: Cell cycle arrest in human A549 cells assessed as accumulation at G0/G1 phase at 50 nM after 24 hrs by propidium iodide staining based flow cytometry (reference value: 73 +/- 3%). The assay is classed as functional. A digest of the protocol:
as §2

Assay [13] concerns A549. The experiment in a line: Cell cycle arrest in human A549 cells assessed as accumulation at sub-G0 phase at 50 nM after 24 hrs by propidium iodide staining based flow cytometry (reference value: 2 +/- 1%). The assay is classed as functional. A digest of the protocol: as §2
The subject of assay [14] is A549. The experiment in a line: Cell cycle arrest in human A549 cells assessed as accumulation at S phase at 50 nM after 24 hrs by propidium iodide staining based flow cytometry (reference value: 15 +/- 6%). The assay is classed as functional. A digest of the protocol:
as §2

Assay [15] relates to A549. In words: Cell cycle arrest in human A549 cells assessed as accumulation at G2/M phase at 50 nM after 24 hrs by propidium iodide staining based flow cytometry (reference value: 11 +/- 4%). Type of assay: functional. A digest of the protocol:
as §2

For assay [16], the system named is A549. In words: Cell cycle arrest in human A549 cells assessed as accumulation at G2/M phase at antiproliferative IC50 after 24 hrs by propidium iodide staining based flow cytometry. Type of assay: functional. A digest of the protocol:
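A549 cells kept in DMEM (1 g/L glucose, 2 mM glutamine, antibiotics, amphotericin B, 10% FBS), treated 24 h with compound from 10 mM DMSO stock; fixed, RNase-treated, stained with propidium iodide, DNA content read by flow cytometry for phase distribution. Average (±SD) of two experiments.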

Assay [17] deals with HT-29. The experiment in a line: Downregulation of c-Myc gene expression in human HT-29 cells assessed as c-Myc mRNA level at 3 nM after 48 hrs by RT-PCR method (reference value: 100%). The assay is classed as functional. A digest of the protocol:
(§3)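 HT-29 cells (1.5 x 10^5 per well, six-well plate) seeded 24 h, then exposed 48 h with DMSO control; total RNA extracted, target mRNA quantified by TaqMan RT-qPCR, normalized to β-actin, expressed as percentage of control. At least three measurements; one-sample t-tests.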

The subject of assay [18] is HT-29. In words: Inhibition of VEGF protein secretion in human HT-29 cells assessed as VEGF protein level at 3 nM after 48 hrs by ELISA (reference value: 100%). The assay is classed as functional. Further details: scale not given: the % may be the effect or the level left. A digest of the protocol: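 HT-29 cells (1.5 x 10^5 per well, six-well plate) seeded 24 h, then treated 48 h with DMSO control; secreted VEGF in culture supernatant measured by human VEGF ELISA kit, expressed as percentage of control. At least three measurements.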

For assay [19], the system named is HT-29. In words: Downregulation of hTERT gene expression in human HT-29 cells assessed as hTERT mRNA level at 3 nM after 48 hrs by RT-PCR method (reference value: 100%). Type of assay: functional. A digest of the protocol:
as §3

In assay [20] the test system is HT-29. In words: Downregulation of VEGF gene expression in human HT-29 cells assessed as VEGF mRNA level at 3 nM after 48 hrs by RT-PCR method (reference value: 100%). The assay is classed as functional. A digest of the protocol:
as §3

For assay [21], the system named is HT-29. The experiment in a line: Downregulation of c-Myc gene expression in human HT-29 cells assessed as c-Myc mRNA level at […] after 48 hrs by RT-PCR method (reference value: 100%). Type of assay: functional.
For assay [22], the system named is A549. In words: Cell cycle arrest in human A549 cells assessed as accumulation at S phase at 20 nM after 24 hrs by propidium iodide staining based flow cytometry (reference value: 15 +/- 6%). The assay is classed as functional. A digest of the protocol: as §2
Assay [23] concerns HT-29. In words: Inhibition of VEGF protein secretion in human HT-29 cells assessed as VEGF protein level at […] after 48 hrs by ELISA (reference value: 100%). The assay is classed as functional. Further details: scale not given: the % may be the effect or the level left.
Assay [24] concerns HT-29. The experiment in a line: Downregulation of VEGF gene expression in human HT-29 cells assessed as VEGF mRNA level at […] after 48 hrs by RT-PCR method (reference value: 100%). The assay is classed as functional.
Assay [25] deals with A549. In words: Cell cycle arrest in human A549 cells assessed as accumulation at G2/M phase at 20 nM after 24 hrs by propidium iodide staining based flow cytometry (reference value: 11 +/- 4%). The assay is classed as functional. A digest of the protocol: as §2
Assay [26] deals with A549. The experiment in a line: Cell cycle arrest in human A549 cells assessed as accumulation at G0/G1 phase at 20 nM after 24 hrs by propidium iodide staining based flow cytometry (reference value: 73 +/- 3%). The assay is classed as functional. A digest of the protocol: as §2
The test system of assay [27] is HT-29. The experiment in a line: Downregulation of hTERT gene expression in human HT-29 cells assessed as hTERT mRNA level at […] after 48 hrs by RT-PCR method (reference value: 100%). Type of assay: functional.
For assay [28], the system named is A549. The experiment in a line: Cell cycle arrest in human A549 cells assessed as accumulation at G2/M phase at 3 nM after 24 hrs by propidium iodide staining based flow cytometry. Type of assay: functional. A digest of the protocol: as §2
Assay [29] has as its system A549. In words: Cell cycle arrest in human A549 cells assessed as accumulation at sub-G0 phase at 20 nM after 24 hrs by propidium iodide staining based flow cytometry (reference value: 2 +/- 1%). The assay is classed as functional. A digest of the protocol: as §2

SMILES strings stand for the structures. Activity calls are given as the source filed them. The rule behind the calls is not given here.

Consider `COc1cc2c(c(OC)c1OC)-c1ccc(OC)c(=O)cc1[C@@H](NC(=O)CBr)CC2`, for which the Activity with HT-29 [1] was determined as 44%; with A549 [2], 3%; with A549 [3], 53%; in the assay with HT-29 [4] it was 79%; in the assay with A549 [5] it was 25%; in the assay on HT-29 [8], 35%. In addition, the Activity in the assay with A549 [9] turned out to be 19%; in the assay with HT-29 [11] it was 100%. Also, the IC50 was 14.4 nM in the assay on HEK293, 16.4 nM in the assay on MCF7, 26 nM in the assay with A549 [6] and 13.7 nM in the assay on HT-29 [10]. Further, in the assay with A549 [7], the result was Active.
As for `COc1cc2c(c(OC)c1OC)-c1ccc(OC)c(=O)cc1[C@@H](NC(=O)c1ccccc1C)CC2`, the Activity in the assay on A549 [12] is 24%; in the assay on A549 [13], 8%; with A549 [14], 14%; with A549 [15] it was 47%. Further, the IC50 turned out to be 9 nM with HEK293, 2.02 nM in the assay with MCF7, 2 nM in the assay on A549 [6] and 5.7 nM with HT-29 [10].
Take `COc1cc2c(c(OC)c1OC)-c1ccc(OC)c(=O)cc1[C@@H](NC(=O)CCl)CC2`: the outcome in the assay with A549 [16] was Active. Besides, the Activity came out at 74% in the assay with HT-29 [17]; 2% in the assay with A549 [2]; 55% in the assay on A549 [3]; 22% in the assay with A549 [5]; 20% with A549 [9]; 100% in the assay on HT-29 [18]. Moreover, the Activity came out at 66% with HT-29 [19] and 76% with HT-29 [20]. Further, the IC50 is 4.56 nM in the assay on HEK293, 29 nM with MCF7, 12.3 nM with A549 [6] and 4.6 nM with HT-29 [10].
Consider `COc1cc2c(c(OC)c1OC)-c1ccc(OC)c(=O)cc1[C@@H](NC(=O)c1cccc(Cl)c1)CC2`, for which the Activity in the assay on HT-29 [21] came out at 20%; in the assay with A549 [22] it was 15%; in the assay with HT-29 [23] it was 48%; with HT-29 [24], 30%; in the assay on A549 [25], 57%; in the assay with A549 [26], 24%. Further, the Activity in the assay on HT-29 [27] is recorded as 59%; in the assay with A549 [29] it was 6%. Besides, the IC50 in the assay with HEK293 stood at 3 nM; in the assay on MCF7, 3.4 nM; in the assay on A549 [6], 3.1 nM; with HT-29 [10], 1.8 nM. Moreover, the outcome in the assay on A549 [28] was Active.
With `COc1cc2c(c(OC)c1OC)-c1ccc(OC)c(=O)cc1[C@@H](NC(=O)CC1CCCCC1)CC2`, the IC50 in the assay with HEK293 came to 10.5 nM; in the assay on MCF7 it was 9 nM; with A549 [6] it was 19.4 nM; with HT-29 [10], 8.7 nM.

By IC50 is commonly meant the point on the concentration scale where inhibition reaches its midpoint.
